Measurements as given in publication PMC6075869 (Journal of medicinal chemistry, 2017).

Tests used:
M5 [1] = test: Functional assay, antagonist activity on M5; assay type: cell-based
muscarinic M3 receptor [2] = test: Radioligand binding assay
[3] = target: muscarinic acetylcholine receptor (mAchR) M5 (Homo sapiens, UniProt P08912); test: Radioligand binding assay
muscarinic receptor M2 = test: Radioligand binding assay; details: no significant affinity up to 10 μM
muscarinic receptor M1 = test: Radioligand binding assay; details: no significant affinity up to 10 μM
muscarinic receptor M4 = test: Radioligand binding assay; details: no significant affinity up to 10 μM
muscarinic M3 receptor [4] = test: Functional assay, agonist activity on M3; assay type: cell-based
M5 [5] = test: Tango assay, agonist activity on M5; assay type: cell-based
5-HT3 receptor = details: antagonist; cited from earlier work
nAchR α3β4 = nAchR α3β4 (Rattus norvegicus, UniProt P04757+P12392); test: Radioligand binding assay; details: for ligand efficiency (LE): calculated from Ki
nAchR α3β4, sequence (P04757 26-499): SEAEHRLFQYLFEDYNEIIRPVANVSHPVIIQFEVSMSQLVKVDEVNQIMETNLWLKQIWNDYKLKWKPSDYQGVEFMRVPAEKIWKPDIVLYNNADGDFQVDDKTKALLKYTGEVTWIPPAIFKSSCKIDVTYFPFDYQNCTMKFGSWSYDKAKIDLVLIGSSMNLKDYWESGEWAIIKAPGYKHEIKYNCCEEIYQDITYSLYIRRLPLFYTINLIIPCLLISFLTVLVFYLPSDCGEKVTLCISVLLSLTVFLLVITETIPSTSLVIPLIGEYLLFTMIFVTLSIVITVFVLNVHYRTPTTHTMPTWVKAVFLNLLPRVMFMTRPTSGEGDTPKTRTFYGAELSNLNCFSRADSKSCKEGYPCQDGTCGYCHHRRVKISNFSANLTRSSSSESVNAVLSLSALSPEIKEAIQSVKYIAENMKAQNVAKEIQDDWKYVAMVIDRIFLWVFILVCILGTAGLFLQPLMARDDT
nAchR α3β4, sequence (P12392 21-495): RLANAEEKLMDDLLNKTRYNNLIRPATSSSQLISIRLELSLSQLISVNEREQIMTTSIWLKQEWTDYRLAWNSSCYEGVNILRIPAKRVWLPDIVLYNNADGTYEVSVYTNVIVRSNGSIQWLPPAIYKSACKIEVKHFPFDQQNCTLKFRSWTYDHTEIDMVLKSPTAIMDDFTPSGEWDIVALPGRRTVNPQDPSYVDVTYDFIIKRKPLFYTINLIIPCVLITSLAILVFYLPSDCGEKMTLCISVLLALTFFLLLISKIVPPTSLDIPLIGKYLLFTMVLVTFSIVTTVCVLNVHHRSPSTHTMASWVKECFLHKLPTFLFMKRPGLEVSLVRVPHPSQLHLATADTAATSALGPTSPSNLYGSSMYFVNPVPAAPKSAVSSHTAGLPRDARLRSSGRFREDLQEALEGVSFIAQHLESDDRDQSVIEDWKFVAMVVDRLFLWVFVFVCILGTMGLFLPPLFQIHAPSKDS

5-HT1B receptor = details: agonist; cited from earlier work
5-HT2 receptor = details: agonist; cited from earlier work
5-HT1A receptor = details: agonist; cited from earlier work
[6] = target: metabotropic glutamate receptor 2; details: cited from earlier work
[7] = target: metabotropic glutamate receptor 3; details: cited from earlier work
[8] = tested on: vesicular acetylcholine transporter; details: cited from earlier work
HIV type 1 protease = details: cited from earlier work
[9] = target: muscarinic acetylcholine receptor M2; details: cited from earlier work
[10] = target: muscarinic acetylcholine receptor M1; details: cited from earlier work
carbonic anhydrase II = details: cited from earlier work
[11] = tested on: brain human nitric-oxide synthase; details: cited from earlier work
[12] = tested on: endothelial human nitric-oxide synthase; details: cited from earlier work
[13] = tested on: inducible human nitric-oxide synthase; details: cited from earlier work
histamine H3 receptor = details: cited from earlier work
σ opioid receptor = details: cited from earlier work
[14] = tested on: human sodium/glucose cotransporter 1; details: cited from earlier work
[15] = tested on: human sodium/glucose cotransporter 2; details: cited from earlier work
[16] = target: human nicotinic acetylcholine receptor (nAchR) α2β4; test: Radioligand binding assay
nAchR α4β4 = nAchR α4β4 (Rattus norvegicus, UniProt P09483+P12392); test: Radioligand binding assay
nAchR α4β4, sequence (P09483 31-630): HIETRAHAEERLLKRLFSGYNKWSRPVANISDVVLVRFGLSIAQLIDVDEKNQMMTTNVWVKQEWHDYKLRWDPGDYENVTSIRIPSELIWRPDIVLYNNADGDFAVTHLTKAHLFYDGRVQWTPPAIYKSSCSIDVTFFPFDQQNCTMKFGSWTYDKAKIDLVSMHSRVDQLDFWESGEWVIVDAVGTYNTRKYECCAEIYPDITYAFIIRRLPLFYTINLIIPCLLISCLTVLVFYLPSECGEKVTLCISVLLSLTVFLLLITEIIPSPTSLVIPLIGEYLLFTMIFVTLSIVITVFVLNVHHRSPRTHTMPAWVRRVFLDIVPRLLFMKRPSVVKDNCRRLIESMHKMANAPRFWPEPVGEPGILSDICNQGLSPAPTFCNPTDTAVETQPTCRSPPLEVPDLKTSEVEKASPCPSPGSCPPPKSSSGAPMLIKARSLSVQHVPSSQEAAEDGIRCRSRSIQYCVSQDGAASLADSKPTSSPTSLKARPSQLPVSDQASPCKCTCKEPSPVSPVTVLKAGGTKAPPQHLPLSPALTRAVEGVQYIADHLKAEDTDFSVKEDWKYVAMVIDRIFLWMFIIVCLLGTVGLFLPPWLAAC
nAchR α4β4, sequence (P12392 21-495): as the sequence (P12392 21-495) above
Method in brief: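 Ki from radioligand binding run by the NIMH PDSP protocols. Ligand efficiency derived from Ki as LE = −RT(lnKi)/Nheavy ≈ −1.373 log10Ki/Nheavy. R is the gas constant, T is the experimental temperature in Kelvin, and Nheavy is the heavy-atom count. LE is expressed in kcal/mol/heavy atom.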

muscarinic acetylcholine receptor (mAchR) M5, sequence (P08912 whole entry): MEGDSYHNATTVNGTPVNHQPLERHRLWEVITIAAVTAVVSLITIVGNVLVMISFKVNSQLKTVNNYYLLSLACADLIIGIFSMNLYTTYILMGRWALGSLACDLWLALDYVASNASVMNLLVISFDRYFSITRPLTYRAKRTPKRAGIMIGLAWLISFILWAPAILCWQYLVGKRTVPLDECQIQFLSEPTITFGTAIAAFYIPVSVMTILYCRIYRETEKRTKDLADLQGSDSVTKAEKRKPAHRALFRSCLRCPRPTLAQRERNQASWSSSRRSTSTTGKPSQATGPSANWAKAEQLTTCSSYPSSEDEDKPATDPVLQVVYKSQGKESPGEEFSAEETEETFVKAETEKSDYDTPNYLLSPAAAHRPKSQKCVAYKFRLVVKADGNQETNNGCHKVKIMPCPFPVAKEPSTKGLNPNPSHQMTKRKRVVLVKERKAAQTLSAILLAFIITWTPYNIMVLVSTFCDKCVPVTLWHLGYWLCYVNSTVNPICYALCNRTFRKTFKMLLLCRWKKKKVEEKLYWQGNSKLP

CCC(=O)OC1(c2ccccc2)CCN(C)CC1C (stereo not shown) [Alphaprodine]
antagonist activity on M5 (M5 [1]): antagonist
binding to M3 (muscarinic M3 receptor [2]): did not bind
affinity (muscarinic M3 receptor [2]; no significant affinity up to 10 μM): > 10 µM
Ki [3]: 771 nM
ligand efficiency (LE) ([3]; calculated from Ki): 0.442 kcal/mol/heavy atom
affinity (muscarinic receptor M2): > 10 µM
affinity (muscarinic receptor M1): > 10 µM
affinity (muscarinic receptor M4): > 10 µM
agonist activity on M3 (muscarinic M3 receptor [4]): no agonist activity
agonist activity on M5 (M5 [5]): no agonist activity

Clc1cccc(SC2CCNCC2)n1 [Anpirtoline]
Ki (5-HT3 receptor): 30 nM
Ki (nAchR α3β4): 3.41 µM
ligand efficiency (LE) (nAchR α3β4): 0.536 kcal/mol/heavy atom
Ki (5-HT1B receptor): 28 nM
Ki (5-HT2 receptor): 1490 nM
Ki (5-HT1A receptor): 150 nM

N[C@@]1(C(=O)O)CS[C@H]2[C@H](C(=O)O)[C@H]21 [CHEMBL8839]
Ki [6]: 40.6 nM
Ki [7]: 4.7 nM

OC1CCCCC1N1CCC(C2CCN(C3CCCCC3O)CC2)CC1 (stereo not shown) [CHEMBL20429]
affinity [8]: 200 nM

OC1CCCCC1N1CCC(C2CCCCC2)CC1 (stereo not shown) [CHEMBL21309]
affinity [8]: 40 nM

O=C1N(Cc2ccc(O)cc2)[C@H](Cc2ccccc2)[C@H](O)[C@@H](O)[C@@H](Cc2ccccc2)N1Cc1ccc(O)cc1 [CHEMBL35860]
Ki (HIV type 1 protease): 0.12 nM

C[C@@H]1OC(=O)[C@H]2C[C@H]3CCCC[C@H]3[C@H](/C=C\[C@H]3CCC[C@H](C)N3C)[C@@H]12 [CHEMBL58824]
IC50 [9]: 851 nM
IC50 [10]: 851 nM

O=C1N(Cc2ccccc2)[C@@H](Cc2ccccc2)[C@H](O)[C@@H](O)[C@H](Cc2ccccc2)N1Cc1ccccc1 [CHEMBL148543]
Ki (HIV type 1 protease): 560 nM

NS(=O)(=O)c1cc2c(s1)SCCC2=O [CHEMBL158261]
affinity (carbonic anhydrase II): 3.6 nM

NC1=NCCCSC1 [CHEMBL186856]
IC50 [11]: 2800 nM
IC50 [12]: 10.5 µM
IC50 [13]: 1200 nM

N[C@@]1(C(=O)O)C[S+]([O-])[C@H]2[C@H](C(=O)O)[C@H]21 (stereo partly shown) [CHEMBL218710]
Ki [6]: 508 nM
Ki [7]: 447 nM

C[C@@H]1CCCN1CCc1ccns1 [CHEMBL255141]
Ki (histamine H3 receptor): 17 nM

C[C@@H]1CCCN1CCc1ccccn1 [CHEMBL270807]
Ki (histamine H3 receptor): 200 nM

C[C@@H]1OC(=O)[C@@H]2C[C@@H]3CCCC[C@@H]3[C@@H](/C=C/[C@H]3CCC[C@H](C)N3C)[C@H]12 [CHEMBL301670]
IC50 [9]: 95.5 nM
IC50 [10]: 427 nM

NC1=NCCCS1 [CHEMBL306541]
IC50 [11]: 3200 nM
IC50 [12]: 7.1 µM
IC50 [13]: 2900 nM

NS(=O)(=O)c1cc2c(s1)S(=O)(=O)CCC2 [CHEMBL333193]
affinity (carbonic anhydrase II): 3.3 nM

CN(CCc1ccc2ccccc2c1)[C@H]1CCCC[C@H]1N1CCCC1 [CHEMBL606937]
IC50 (σ opioid receptor): 37 nM

CN(CCc1ccc2c(c1)OCO2)[C@@H]1CCCC[C@@H]1N1CCCC1 [CHEMBL606938]
IC50 (σ opioid receptor): 34 nM

N#Cc1ccc(Cc2cc([C@@H]3O[C@H](CO)[C@@H](O)[C@H](O)[C@H]3O)ccc2Cl)cc1 [CHEMBL1807550]
IC50 [14]: 10 nM
IC50 [15]: 10 µM

CCOc1ccc(Cc2cc([C@@H]3O[C@H](CO)[C@@H](O)[C@H](O)[C@H]3O)ccc2Cl)cc1 [CHEMBL3125318]
IC50 [14]: 3100 nM

NC1CCCC1c1ccccc1 (stereo not shown) [cypenamine]
Ki (nAchR α3β4): 2.69 µM
ligand efficiency (LE) (nAchR α3β4): 0.637 kcal/mol/heavy atom
Ki [16]: 4.65 µM
Ki (nAchR α4β4): 4.11 µM
ligand efficiency (LE) (nAchR α4β4; calculated from Ki): 0.616 kcal/mol/heavy atom
